CHRM1 PAM: human CHRM1 positive allosteric modulation. CHO-K1 hM1, Fluo-8 calcium fluorescence, ACh EC20; 0% = ACh EC20, 100% = maximal ACh. activation, % at 3 µM. actives 0.088% (n = 360,000); in the data active = activation above about 19%, passing the limit was not always enough
TAAR1 ag: agonists of human TAAR1; Q96RJ0; CHO RD-HGA16 TAAR1, Fluo-8 calcium fluorescence; vehicle wells 0%, saturating PEA agonist 100%; activation, % at 3 µM; actives 0.99% (n = 360,000); AID 624467;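 active = activation above the mean activation of all test compounds in the run plus 3 SD, cut at about 38% in these data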
Target sequence (Q96RJ0 whole entry, looked up): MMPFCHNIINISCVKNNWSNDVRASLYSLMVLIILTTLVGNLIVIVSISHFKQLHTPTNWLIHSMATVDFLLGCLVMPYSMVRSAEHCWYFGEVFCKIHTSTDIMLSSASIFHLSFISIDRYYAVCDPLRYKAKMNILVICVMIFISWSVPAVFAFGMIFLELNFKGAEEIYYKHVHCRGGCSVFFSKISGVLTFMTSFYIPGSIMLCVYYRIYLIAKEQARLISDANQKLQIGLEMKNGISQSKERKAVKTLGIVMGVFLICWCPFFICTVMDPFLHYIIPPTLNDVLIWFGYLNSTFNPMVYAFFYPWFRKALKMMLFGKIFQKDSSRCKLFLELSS
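System: CHO-derived RD-HGA16 cells with stable Gα16 and human TAAR1 / Times: 17-24 h plating, Fluo-8 75 min 37 °C, 30 min RT / Technique: calcium-sensitive Fluo-8 signal, excitation 470-495, emission 515-575 nm / Measure: % activation relative to PEA EC100 response / Benchmarks: DMSO and PEA EC100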
M1 ag: activates human CHRM1 receptor | activation, % at 3 µM | actives 0.33% (n = 360,000) | CHO-K1 hM1, Fluo-8 calcium fluorescence, agonist mode; 0% DMSO, 100% acetylcholine EC100 | P11229 | AID 588814;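 active = activation above the run's mean compound activation plus 3 SD, cut at about 16% in these data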;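 note: peak over basal fluorescence ratio within a 140 s kinetic read after compound addition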
CHRM1 antagonist: antagonists of human M1 muscarinic receptor | P11229 | CHO-K1 hM1, Fluo-8 calcium fluorescence, ACh EC80 antagonist | inhibition, % at 3 µM | actives 1.3% (n = 360,000);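 active = percent inhibition above its own plate's cutoff, namely the mean of that plate's compound wells plus 3 SD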;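 note: peak over basal fluorescence ratio during 140 s after agonist addition; 0% = ACh EC80 plus DMSO and 100% = DMSO alone without agonist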
HTR2A ag: agonists of mouse serotonin 5-HT2A receptor (HTR2A). P35363. CHO-K1 mHTR2A beta-arrestin complementation, luminescence; percent of 30 µM serotonin response. activation, % at 7.6 µM. actives 0.66% (n = 360,000). AID 624169;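 active = activation above a run cutoff, the mean activation of all tested compounds plus 3 SD, cut at about 14% in these data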;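 note: 0% = plate median of compound wells and 100% = 30 µM serotonin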
TAAR1 antag: human TAAR1 antagonism | inhibition, % at 3 µM | CHO RD-HGA16 TAAR1, Fluo-8 calcium fluorescence, antagonist | actives 1.5% (n = 360,000) | Q96RJ0;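 active = inhibition above a per-plate cutoff, the mean inhibition of test compounds on that plate plus 3 SD, cut at about 49% in these data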;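 note: 0% = DMSO plus EC80 beta-PEA response and 100% = DMSO alone without agonist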
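Material: CHO RD-HGA16 cells bearing hTAAR1; compound dosing: one-point dosing, 3 µM nominal final; schedule: dye loading 75 min at 37 °C, then 30 min room temperature; measured by: calcium fluorescence with Fluo-8; control set: vehicle and agonist controls; replication: n of 1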
Active calls of the source: *; . = not tested or not shown. A selection: hits, their analogues and other compounds. The true share with any hit is near 3.9%.

SMILES | CHRM1 PAM | TAAR1 ag | M1 ag | CHRM1 antagonist | HTR2A ag | TAAR1 antag
NCCCC[C@H]1CN=C(N)N1CCC12CC3CC(CC(C3)C1)C2 | -39 | 9 | -14 | 59* | 4 | -18
CC(OC(=O)c1cccc([N+](=O)[O-])c1)C(=O)NCc1ccc2c(c1)OCO2 (stereo unspecified) | 4 | 0 | -2 | -8 | 2 | -7
CC(C)(O)c1[nH]c2ccc(C(F)(F)F)cc2c1C(C)(C)O | 12 | 7 | -5 | -10 | 5 | -7
O=C(c1cc(C2CC2)nn1-c1ccccc1)N1CCN(c2ccccn2)CC1 | -21 | 3 | -8 | 30* | -7 | 9
CCc1ccc(N/C(N)=N/c2nc(CSc3ccccn3)cc(=O)[nH]2)cc1 | -7 | 8 | -3 | 9 | -8 | 55*
COc1cccc(-c2c(C(=O)N/N=C/c3cccs3)nnn2-c2nonc2N)c1 | 8 | . | 44* | -9 | -3 | .
Cc1cccc(NC(=O)CSc2nc3ccccc3c3nc(CCc4c(C)n[nH]c4C)nn23)c1 | -14 | 21 | -1 | 51* | 4 | 51*
O=c1c(/C=C(\O)c2ccccc2)nc2ccccc2n1-c1ccccc1 | -9 | 30 | 22* | 19 | 6 | 2
CSc1nc(C)nc(N/C=C(\C#N)S(=O)(=O)c2ccccc2Cl)n1 | 3 | 0 | -1 | -12 | -1 | -11
COc1ccc(NC(=O)Cn2nnc(-c3ccccc3NS(=O)(=O)c3ccc(OC)cc3)n2)cc1 | 3 | 0 | -3 | 0 | 2 | 4
O=C(COC(=O)c1cncc(Br)c1)NCC12CC3CC(CC(C3)C1)C2 | 8 | 2 | 2 | 12 | 11 | -24
Cc1oc(-c2ccc(Cl)cc2)nc1CN1CCCC(C(=O)NC2CC2)C1 (stereo unspecified) | -1 | 0 | -6 | -2 | -1 | -4
COc1ccc(CNC(=O)CN2CCN(C(c3ccccc3)c3ccccc3)CC2)cc1 | -19 | 9 | -6 | 34* | -5 | 20
N#Cc1ccccc1OCCCN1CCC(C(O)(c2ccccc2)c2ccccc2)CC1 | . | 23 | . | . | -5 | 10
Cc1nn(C(C)C(=O)NCCCN2CCCCCC2)c(=O)c2c1sc1ccccc12 (stereo unspecified) | -21 | 0 | -6 | 55* | 3 | -14
CCC(CC)C(=O)NCCCN1CCOCC1 | -6 | 1 | -7 | 9 | 5 | 14
CC1=C(C(=O)OCc2cc(C)on2)N2C(=O)[C@@H](NC(=O)OCc3cc(C)on3)[C@H]2SC1 | -6 | 0 | -6 | -1 | -5 | 12
Cc1ccc(NN2C(=O)C=C(c3ccc(Cl)cc3)C2=O)cc1 | -1 | 37 | 7 | 29 | 4 | 58*
O=C(O)c1ccc(NC(=O)c2ccco2)c(NC(=O)c2ccco2)c1 | 9 | 4 | 2 | -15 | 2 | -20
Cc1ccc(-c2nc(CS(=O)CC(=O)NCc3ccc(F)cc3)c(C)o2)cc1 (stereo unspecified) | 3 | 3 | -5 | -7 | -3 | -24
NC1=NC[C@@H](CC2CCCCC2)N1CCc1cc(C(F)(F)F)cc(C(F)(F)F)c1 | -17 | . | 1 | 35* | 0 | .
Cc1ccc(-n2cc(CN3CCC(O)(c4ccccn4)CC3)c(-c3ccc(F)cc3)n2)cc1 | 13 | 12 | 1 | 0 | 0 | 3
O=C(c1ccc(OC2CCN(C/C=C/c3ccc(F)cc3)CC2)cc1)N1CCCC1 | -21 | 3 | -4 | 55* | -7 | -24
Cc1nn(-c2ccccc2)nc1C(=O)Nc1nnc(C(F)(F)F)s1 | -1 | 4 | 4 | -4 | 8 | -13
COC(=O)C1=C(C)N(CCc2ccc(OC)cc2)C(=O)C1 | -7 | 16 | 3 | -25 | 7 | 52*
CCOc1ccc(S(=O)(=O)N2CCN(C(=O)c3cc(C4CC4)nn3-c3ccccc3)CC2)cc1 | -26 | -1 | -7 | 69* | -4 | 12

Assay outcomes: PubChem, The Scripps Research Institute Molecular Screening Center
